Results as given in ChEMBL document CHEMBL3616442, “Unconventional Knoevenagel-type indoles: Synthesis and cell-based studies for the identification of pro-apoptotic agents” (Eur J Med Chem, 2015).
pEC50: −log10 of the molar value.

What was measured:
[1] = system: MT4; assay: Antiproliferative activity against human MT4 cells after 96 hrs by MTT assay; type: functional, cell-based; conditions: MT4, 96 h
Summary of the method: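 Exponentially growing MT-4 cells (CD4+ human T-cells carrying integrated HTLV-1 genome), seeded at 1×10^5 cells/mL in RPMI-1640 with 10% FCS and antibiotics. Serial dilutions of compound (DMSO stock 100 mM, diluted in medium), 37 °C, 5% CO₂, 96 h. Viability read by MTT. 50% inhibition versus untreated controls by linear regression. Mean ± SD of three independent determinations.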

[2] = Growth inhibition of human MOLT4 cells after 48 hrs by sulforhodamine B assay; type: functional; conditions: MOLT-4, 48 h
Summary of the method: (§1)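 NCI 60-cell-line screen. Compounds tested at five 10-fold dilutions from 10^-4 to 10^-8 M. Cells exposed for the last 48 h of a 72 h incubation, growth estimated by sulforhodamine B protein assay. GI50 is the concentration giving 50% growth inhibition. Values beyond the tested range are expressed as greater or lesser than the extreme concentration.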

[3] = Growth inhibition of human RPMI8226 cells after 48 hrs by sulforhodamine B assay; type: functional; conditions: RPMI-8226, 48 h
[4] = system: SR; assay: Growth inhibition of human SR cells after 48 hrs by sulforhodamine B assay; type: functional
[5] = system: A549; assay: Growth inhibition of human A549 cells after 48 hrs by sulforhodamine B assay; type: functional; conditions: A549, 48 h; summary of the method: as §1
[6] = Growth inhibition of human EKVX cells after 48 hrs by sulforhodamine B assay; type: functional; summary of the method: as §1
[7] = system: HOP-62; assay: Growth inhibition of human HOP62 cells after 48 hrs by sulforhodamine B assay; type: functional; conditions: HOP-62, 48 h; summary of the method: as §1
[8] = Growth inhibition of human HOP92 cells after 48 hrs by sulforhodamine B assay; type: functional; conditions: HOP-92, 48 h; summary of the method: as §1
[9] = system: NCI-H226; assay: Growth inhibition of human NCI-H226 cells after 48 hrs by sulforhodamine B assay; type: functional; conditions: NCI-H226, 48 h; summary of the method: as §1
[10] = system: NCI-H23; assay: Growth inhibition of human NCI-H23 cells after 48 hrs by sulforhodamine B assay; type: functional; conditions: NCI-H23, 48 h; summary of the method: as §1
[11] = system: NCI-H322M; assay: Growth inhibition of human NCI-H322M cells after 48 hrs by sulforhodamine B assay; type: functional; summary of the method: as §1
[12] = system: NCI-H460; assay: Growth inhibition of human NCI-H460 cells after 48 hrs by sulforhodamine B assay; type: functional; conditions: NCI-H460, 48 h; summary of the method: as §1
[13] = system: NCI-H522; assay: Growth inhibition of human NCI-H522 cells after 48 hrs by sulforhodamine B assay; type: functional; conditions: NCI-H522, 48 h; summary of the method: as §1
[14] = Growth inhibition of human COLO205 cells after 48 hrs by sulforhodamine B assay; type: functional; conditions: COLO 205, 48 h; summary of the method: as §1
[15] = Growth inhibition of human HCC2998 cells after 48 hrs by sulforhodamine B assay; type: functional; conditions: HCC 2998, 48 h; summary of the method: as §1
[16] = system: HCT-116; assay: Growth inhibition of human HCT116 cells after 48 hrs by sulforhodamine B assay; type: functional; conditions: HCT-116, 48 h; summary of the method: as §1
[17] = system: HCT-15; assay: Growth inhibition of human HCT15 cells after 48 hrs by sulforhodamine B assay; type: functional; conditions: HCT-15, 48 h; summary of the method: as §1
[18] = system: HT-29; assay: Growth inhibition of human HT-29 cells after 48 hrs by sulforhodamine B assay; type: functional; conditions: HT-29, 48 h; summary of the method: as §1
[19] = system: KM12; assay: Growth inhibition of human KM12 cells after 48 hrs by sulforhodamine B assay; type: functional; conditions: KM12, 48 h; summary of the method: as §1
[20] = system: SW-620; assay: Growth inhibition of human SW620 cells after 48 hrs by sulforhodamine B assay; type: functional; conditions: SW-620, 48 h
[21] = system: SF-268; assay: Growth inhibition of human SF268 cells after 48 hrs by sulforhodamine B assay; type: functional; conditions: SF-268, 48 h
[22] = Growth inhibition of human SF295 cells after 48 hrs by sulforhodamine B assay; type: functional; conditions: SF-295, 48 h
[23] = Growth inhibition of human SF539 cells after 48 hrs by sulforhodamine B assay; type: functional; conditions: SF-539, 48 h
[24] = system: SNB-19; assay: Growth inhibition of human SNB19 cells after 48 hrs by sulforhodamine B assay; type: functional; conditions: SNB-19, 48 h
[25] = system: SNB-75; assay: Growth inhibition of human SNB75 cells after 48 hrs by sulforhodamine B assay; type: functional; conditions: SNB-75, 48 h
[26] = system: U-251; assay: Growth inhibition of human U251 cells after 48 hrs by sulforhodamine B assay; type: functional; conditions: U-251, 48 h
[27] = Growth inhibition of human LOXIMVI cells after 48 hrs by sulforhodamine B assay; type: functional; conditions: LOX IMVI; summary of the method: as §1
[28] = system: Malme-3M; assay: Growth inhibition of human MALME-3M cells after 48 hrs by sulforhodamine B assay; type: functional; summary of the method: as §1
[29] = system: M14; assay: Growth inhibition of human M14 cells after 48 hrs by sulforhodamine B assay; type: functional; conditions: M14, 48 h; summary of the method: as §1
[30] = system: MDA-MB-435; assay: Growth inhibition of human MDA-MB-435 cells after 48 hrs by sulforhodamine B assay; type: functional; conditions: MDA-MB-435, 48 h; summary of the method: as §1
[31] = system: SK-MEL-2; assay: Growth inhibition of human SK-MEL-2 cells after 48 hrs by sulforhodamine B assay; type: functional; conditions: SK-MEL-2, 48 h
[32] = system: SK-MEL-28; assay: Growth inhibition of human SK-MEL-28 cells after 48 hrs by sulforhodamine B assay; type: functional; conditions: SK-MEL-28, 48 h
[33] = system: UACC-257; assay: Growth inhibition of human UACC257 cells after 48 hrs by sulforhodamine B assay; type: functional; conditions: UACC-257, 48 h
[34] = system: UACC-62; assay: Growth inhibition of human UACC62 cells after 48 hrs by sulforhodamine B assay; type: functional; conditions: UACC-62, 48 h
[35] = system: IGROV-1; assay: Growth inhibition of human IGROV1 cells after 48 hrs by sulforhodamine B assay; type: functional; conditions: IGROV-1, 48 h; summary of the method: as §1
[36] = system: OVCAR-3; assay: Growth inhibition of human OVCAR3 cells after 48 hrs by sulforhodamine B assay; type: functional; conditions: OVCAR-3, 48 h; summary of the method: as §1
[37] = system: OVCAR-4; assay: Growth inhibition of human OVCAR4 cells after 48 hrs by sulforhodamine B assay; type: functional; conditions: OVCAR-4, 48 h; summary of the method: as §1
[38] = system: OVCAR-5; assay: Growth inhibition of human OVCAR5 cells after 48 hrs by sulforhodamine B assay; type: functional; conditions: OVCAR-5, 48 h
[39] = system: OVCAR-8; assay: Growth inhibition of human OVCAR8 cells after 48 hrs by sulforhodamine B assay; type: functional; conditions: OVCAR-8, 48 h
[40] = Growth inhibition of human NCI-ADR-RES cells after 48 hrs by sulforhodamine B assay; type: functional; summary of the method: as §1
[41] = system: SK-OV-3; assay: Growth inhibition of human SKOV3 cells after 48 hrs by sulforhodamine B assay; type: functional; conditions: SK-OV-3, 48 h
[42] = system: 786-0; assay: Growth inhibition of human 786-0 cells after 48 hrs by sulforhodamine B assay; type: functional; conditions: 786-0, 48 h; summary of the method: as §1
[43] = system: A498; assay: Growth inhibition of human A498 cells after 48 hrs by sulforhodamine B assay; type: functional; conditions: A498, 48 h; summary of the method: as §1
[44] = system: ACHN; assay: Growth inhibition of human ACHN cells after 48 hrs by sulforhodamine B assay; type: functional; summary of the method: as §1
[45] = system: CAKI-1; assay: Growth inhibition of human CAKI-1 cells after 48 hrs by sulforhodamine B assay; type: functional; conditions: CAKI-1, 48 h; summary of the method: as §1
[46] = Growth inhibition of human RXF393 cells after 48 hrs by sulforhodamine B assay; type: functional; conditions: RXF 393, 48 h
[47] = system: SN12C; assay: Growth inhibition of human SN12C cells after 48 hrs by sulforhodamine B assay; type: functional
[48] = system: TK-10; assay: Growth inhibition of human TK10 cells after 48 hrs by sulforhodamine B assay; type: functional; conditions: TK-10, 48 h
[49] = system: UO-31; assay: Growth inhibition of human UO31 cells after 48 hrs by sulforhodamine B assay; type: functional; conditions: UO-31, 48 h
[50] = system: PC-3; assay: Growth inhibition of human PC3 cells after 48 hrs by sulforhodamine B assay; type: functional; conditions: PC-3, 48 h
[51] = system: DU-145; assay: Growth inhibition of human DU145 cells after 48 hrs by sulforhodamine B assay; type: functional; conditions: DU-145, 48 h; summary of the method: as §1
[52] = system: MCF7; assay: Growth inhibition of human MCF7 cells after 48 hrs by sulforhodamine B assay; type: functional; conditions: MCF7, 48 h; summary of the method: as §1
[53] = system: MDA-MB-231; assay: Growth inhibition of human MDA-MB-231 cells after 48 hrs by sulforhodamine B assay; type: functional; conditions: MDA-MB-231, 48 h; summary of the method: as §1
[54] = Growth inhibition of human Hs 578T cells after 48 hrs by sulforhodamine B assay; type: functional; summary of the method: as §1
[55] = Growth inhibition of human BT549 cells after 48 hrs by sulforhodamine B assay; type: functional; conditions: BT-549, 48 h; summary of the method: as §1
[56] = system: T47D; assay: Growth inhibition of human T47D cells after 48 hrs by sulforhodamine B assay; type: functional
[57] = system: MDA-MB-468; assay: Growth inhibition of human MDA-MB-468 cells after 48 hrs by sulforhodamine B assay; type: functional; conditions: MDA-MB-468, 48 h; summary of the method: as §1

COC(=O)/C(=C\c1c(C)[nH]c2ccccc12)S(=O)(=O)c1ccccc1
pEC50 [1]: 4.51 | GI50 [2]: 1.9 µM | GI50 [3]: 3.2 µM | GI50 [4]: 1.1 µM | GI50 [5]: 4.9 µM | GI50 [6]: 5 µM | GI50 [7]: 7.7 µM | GI50 [8]: 4.1 µM | GI50 [9]: 4.3 µM | GI50 [10]: 4.8 µM | GI50 [11]: 8.8 µM | GI50 [12]: 3 µM | GI50 [13]: 3.2 µM | GI50 [14]: 7.5 µM | GI50 [15]: 4.9 µM | GI50 [16]: 3.8 µM | GI50 [17]: 3.1 µM | GI50 [18]: 5.2 µM | GI50 [19]: 2.4 µM | GI50 [20]: 5.2 µM | GI50 [21]: 3.3 µM | GI50 [22]: 3.1 µM | GI50 [23]: 3.4 µM | GI50 [24]: 7.6 µM | GI50 [25]: 3.1 µM | GI50 [26]: 3.4 µM | GI50 [27]: 2 µM | GI50 [28]: 7.3 µM | GI50 [29]: 4.4 µM | GI50 [30]: 2.9 µM | GI50 [31]: 10.6 µM | GI50 [32]: 5.8 µM | GI50 [33]: 7 µM | GI50 [34]: 2.8 µM | GI50 [35]: 1.5 µM | GI50 [36]: 2.7 µM | GI50 [37]: 5.7 µM | GI50 [38]: 17.4 µM | GI50 [39]: 3.9 µM | GI50 [40]: 4.2 µM | GI50 [41]: 9.3 µM | GI50 [42]: 8.2 µM | GI50 [43]: 5.5 µM | GI50 [44]: 5.5 µM | GI50 [45]: 3.3 µM | GI50 [46]: 3.6 µM | GI50 [47]: 2.6 µM | GI50 [48]: 8.1 µM | GI50 [49]: 4.4 µM | GI50 [50]: 5.6 µM | GI50 [51]: 2.9 µM | GI50 [52]: 2.8 µM | GI50 [53]: 2.7 µM | GI50 [54]: 2.9 µM | GI50 [55]: 5.4 µM | GI50 [56]: 3.2 µM | GI50 [57]: 6.3 µM
